Experimental data published in ChEMBL document CHEMBL1137712, “Antidyslipidemic and antioxidative activities of 8-hydroxyquinoline derived novel keto-enamine Schiffs bases” (Eur J Med Chem, 2009).
Active and inactive are the calls of the source. No cut-off for these calls is given here.

How the values were obtained:
Rattus norvegicus [1] = test: Antidyslipidemic activity against triton-induced hyperlipidemia in Charles Foster rat assessed as reduction in triglyceride level at 100 mg/kg, po after 18 hrs by spectrophotometry relative to control; type: functional; parameters: scale not given: the % may be the effect or the level left
Method in brief: (§1)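 Male adult Charles Foster rats (200–225 g), six per group. Triton WR-1339 400 mg/kg ip with simultaneous oral dosing at 100 mg/kg in 0.2% w/v gum acacia suspension; diet withdrawn; vehicle controls. At 18 h, thiopentone anaesthesia, retro-orbital blood into EDTA, plasma diluted 1:3 in saline; Tc, Tg, Pl by standard enzymatic kits; Student's t-test versus triton group, P<0.05.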

Rattus norvegicus [2] = test: Antidyslipidemic activity against triton-induced hyperlipidemia in Charles Foster rat assessed as reduction in total cholesterol level at 100 mg/kg, po after 18 hrs by spectrophotometry relative to control; type: functional; parameters: scale not given: the % may be the effect or the level left; method in brief: as §1
Rattus norvegicus [3] = test: Antidyslipidemic activity against triton-induced hyperlipidemia in Charles Foster rat assessed as reduction in phospholipid level at 100 mg/kg, po after 18 hrs by spectrophotometry relative to control; type: functional; parameters: scale not given: the % may be the effect or the level left; method in brief: as §1
Rattus norvegicus [4] = test: Antidyslipidemic activity in Charles Foster rat hyperlipidemia model assessed as suppression of triton-induced post heparin lipolytic activity at 100 mg/kg, po after 18 hrs by spectrophotometry relative to control; type: functional
Method in brief: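 Post-heparin lipolytic activity in plasma of male Charles Foster rats given triton WR-1339 400 mg/kg ip plus oral dose 100 mg/kg in gum acacia, six per group, sampled at 18 h; assayed spectrophotometrically per Wing and Robinson, expressed as nmol free fatty acid formed/h/ml plasma; triton group compared with control, treated with triton group.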

[5] = Antioxidant activity assessed as inhibition of xanthine-xanthine oxidase generated superoxide anion radical production at 200 ug/ml by spectrophotometry; type: functional; parameters: scale not given: the % may be the effect or the level left
Method in brief: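 Superoxide generated by xanthine, xanthine oxidase 0.04 U and nitroblue tetrazolium in 100 mM phosphate buffer pH 8.2, with or without compound sonicated in buffer; 37 °C for 30 min, stopped with glacial acetic acid; formazan read at 560 nm, percent inhibition from absorption coefficient 7.2 × 10³ M/cm; allopurinol reference.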

[6] = Antioxidant activity assessed as inhibition non-enzymatic reactants generated hydroxyl radical production at 200 ug/ml by spectrophotometry; type: functional; parameters: scale not given: the % may be the effect or the level left
Method in brief: (§2)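 Hydroxyl radicals generated non-enzymically from deoxyribose 2.8 mM, FeSO4 2 mM, sodium ascorbate 2.0 mM and H2O2 2.8 mM in 50 mM KH2PO4 pH 7.4, with or without compound, 37 °C for 90 min; MDA measured spectrophotometrically by thiobarbituric acid method, with reference samples and reagent blanks; mannitol reference.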

[7] = Antioxidant activity assessed as inhibition microsomal lipid peroxidation at 200 ug/ml by thiobarbituric acid test; type: functional; parameters: scale not given: the % may be the effect or the level left; settings: Microsome
[8] = Antioxidant activity assessed as inhibition non-enzymatic reactants generated hydroxyl radical production at 100 ug/ml by spectrophotometry; type: functional; parameters: scale not given: the % may be the effect or the level left; method in brief: as §2
[9] = Antioxidant activity assessed as inhibition of xanthine-xanthine oxidase generated superoxide anion radical production at 20 ug/ml by spectrophotometry; type: functional; parameters: scale not given: the % may be the effect or the level left
Method in brief: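 Superoxide generated enzymatically with xanthine, xanthine oxidase (0.04 U) and nitroblue tetrazolium in 100 mM phosphate buffer, pH 8.2, with or without test sample. Samples sonicated in phosphate buffer before use. Incubated 30 min at 37 °C, then stopped with glacial acetic acid. Formazan read at 560 nm. Percent inhibition calculated using formazan absorption coefficient 7.2 × 10³ M/cm.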

[10] = Antioxidant activity assessed as inhibition microsomal lipid peroxidation at 100 ug/ml by thiobarbituric acid test; type: functional; parameters: scale not given: the % may be the effect or the level left; settings: Microsome
Vero = test: Cytotoxicity against african green monkey Vero cells; type: cell-based; settings: chlorocebus sabaeus
[11] = Cytotoxicity against primary osteoblast cells; type: cell-based

| SMILES | Activity (Rattus norvegicus [1]) | Activity (Rattus norvegicus [2]) | Activity (Rattus norvegicus [3]) | Activity (Rattus norvegicus [4]) | Activity [5] | Activity [6] | Activity [7] | Activity [8] | Activity [9] | Activity [10] | Activity (Vero) | Activity [11] |
| --- | --- | --- | --- | --- | --- | --- | --- | --- | --- | --- | --- | --- |
| Cc1ccc(N/C=C2/C=C(C=O)c3cccnc3C2=O)cc1 | 25% | 23% | 18% | 5% | 44% | 36% | 41% |  |  |  |  |  |
| O=CC1=C/C(=C/NCCCN2CCOCC2)C(=O)c2ncccc21 | Active | Active | Active | 5% | inactive | inactive | inactive |  |  |  |  |  |
| CC(C)(C)N/C=C1/C=C(C=O)c2cccnc2C1=O | Active | Active | Active | 5% | Active | Active | Active |  |  |  |  |  |
| CC(C)N/C=C1/C=C(C=O)c2cccnc2C1=O | Active | Active | Active | 5% | 47% | 38% | 35% |  |  |  |  |  |
| OC[C@@H](O)[C@@H](O)[C@H](O)[C@H](O)CO |  |  |  |  |  |  |  | 50% |  |  |  |  |
| Oc1ncnc2[nH]ncc12 |  |  |  |  |  |  |  |  | 84% |  |  |  |
| Cc1c(C)c2c(c(C)c1O)CC[C@@](C)(CCC[C@H](C)CCC[C@H](C)CCCC(C)C)O2 |  |  |  |  |  |  |  |  |  | 47% |  |  |
| CN/C=C1/C=C(C=O)c2cccnc2C1=O | 24% | 26% | 25% | 5% | Active | Active | Active |  |  |  | Non-toxic | Non-toxic |
| O=CC1=C/C(=C/NCCN2CCOCC2)C(=O)c2ncccc21 | Active | Active | Active | 5% | inactive | inactive | inactive |  |  |  |  |  |
| CCN/C=C1/C=C(C=O)c2cccnc2C1=O | Active | Active | Active | 5% | Active | Active | Active |  |  |  |  |  |
| Cc1ccc(C)c(OCCCC(C)(C)C(=O)O)c1 [GEMFIBROZIL] | 38% | 36% | 34% | 27% |  |  |  |  |  |  |  |  |
| CC(C)CCCCN/C=C1/C=C(C=O)c2cccnc2C1=O | Active | Active | Active | 5% | inactive | inactive | inactive |  |  |  |  |  |
| O=CC1=C/C(=C/NCc2ccccc2)C(=O)c2ncccc21 |  |  |  | 5% | Active | Active | Active |  |  |  |  |  |
